According to PubChem BioAssay AID504667 (Broad Institute, 2011):
Several values for one entry are separate records, joined by “and”; a condition that tells them apart may be missing. Equal entries are not always repeated. Inconclusive results are not listed. Activity calls are given as the source filed them.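 How the source made its calls: active means signal drops with a fitted half-maximal dose within ten times the top tested dose, in every replicate test; inconclusive means replicate tests disagree, or flat partial drop, or poor fit; inactive means the rest, including effects in the wrong direction.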

Test system: not listed separately
Experiment: HMLE_shECad viability reduction – cell-based, CellTiter-Glo luminescence, dry powder, set 6, dose response (AID 504667)
Details: HMLE_shECad viability, CellTiter-Glo luminescence, 72 h; at 19.5 µM (top of the series)
Method in brief: (§1)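 Times – cell adherence ≥4 h at 37 °C, 5% CO2, compound exposure ~70-74 h · Material – EMT-induced HMLE_shECad cancer stem-like cells · Quantity – 2000 HMLE_shECad cells per well · Detection – CellTiter-Glo ATP luminescence, reagent diluted 1:3 in PBS, 12 min · Buffer or medium – serum-free CSC medium for cell seeding and exposure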
In the case of `CC(C)c1ccc(/C=C/C(=O)Nc2nc3ccccc3s2)cc1`, the activity change, negative = inhibition is reported as -8.38% (inactive). In the case of `CNC(=O)c1csc(NC(=O)c2ccc(COc3ccccc3)o2)n1`, the activity change, negative = inhibition is reported as -0.72% (inactive). In the case of `COCc1ccc(C(=O)Nc2nc(C)cs2)o1`, the activity change, negative = inhibition is reported as -7.05% (inactive). For `Cc1csc(NC(=O)c2ccc(COc3cccc(S(C)(=O)=O)c3)o2)n1`, the activity change, negative = inhibition was -5.39% (inactive). In the case of `C/C(=C\C(=O)NC1=NCCS1)c1ccc(CC(C)C)cc1`, the activity change, negative = inhibition is reported as -2.19% (inactive). With `O=C(Nc1nncs1)c1ccc(COc2ccccc2)o1` the activity change, negative = inhibition was -0.185% (inactive). In the case of `Cc1csc(NC(=O)c2ccc(COC(C)(C)C)o2)n1`, the activity change, negative = inhibition is reported as -7.02% (inactive). For `CCN(CC)C(=O)c1ccc(COc2ccccc2)o1`, the activity change, negative = inhibition was -1.82% (inactive). For `CC(C)NC(=O)c1ccc(COc2ccccc2)o1`, the activity change, negative = inhibition was -15.6% (inactive).

Same assay, conditions: HMLE_shECad viability, CellTiter-Glo luminescence, 72 h; at 30 µM (top of the series)
In the case of `O=C(Nc1nc2cc(F)ccc2s1)c1ccc(COc2ccccc2)o1`, the activity change, negative = inhibition is reported as -21.2% (inactive). With `Cc1ccc2cc(C(=O)NC3=NCCS3)n(C)c2c1` the activity change, negative = inhibition was -5.01% (inactive). For `COc1ccc2nc(NC(=O)c3ccc(COc4ccccc4)o3)sc2c1`, the activity change, negative = inhibition was -14.7% (inactive). With `Cc1csc(NC(=O)c2cocc2COc2ccccc2)n1` the activity change, negative = inhibition was -3.35% (inactive). In the case of `COc1ccc(OC)c2sc(NC(=O)c3ccc(COc4ccccc4)o3)nc12`, the activity change, negative = inhibition is reported as -5.85% (inactive).

Test system: HMLE_shECad viability, CellTiter-Glo luminescence, 72 h
Experiment: as above
Details: not given
Method in brief: as §1
Work on `CC(C)c1ccc(/C=C/C(=O)NC2=NCCS2)cc1` yielded an AC50 of 3.23 µM. `Cc1csc(NC(=O)c2ccc(COC3CCCCC3)o2)n1` gave an AC50 of 13.6 µM. For `Cc1csc(NC(=O)c2coc(COc3ccccc3)c2)n1`, the AC50 was 1.27 µM. In the case of `COc1cccc(OCc2ccc(C(=O)Nc3nc(C)cs3)o2)c1`, the AC50 is reported as 0.223 µM. `CCc1ccc(/C=C/C(=O)NC2=NCCS2)cc1` gave an AC50 of 2.33 µM. With `CCOc1cccc(OCc2ccc(C(=O)Nc3nc(C)cs3)o2)c1` the AC50 was 0.896 µM. In the case of `Cc1cc(C)c(OCC(=O)N/N=C/c2ccc[nH]2)c(C)c1`, the AC50 is reported as 4.45 µM. `COc1ccc(OCc2ccc(C(=O)Nc3nc(C)cs3)o2)c(F)c1` gave an AC50 of 3.35 µM. With `Cc1csc(NC(=O)c2ccc(COc3cccc(Cl)c3)o2)n1` the AC50 was 0.5 µM. Work on `N#Cc1csc(NC(=O)c2ccc(COc3ccccc3)o2)n1` yielded an AC50 of 13.7 µM. Molecule `Cc1csc(NC(=O)c2ccc(COc3ccccc3F)o2)n1` has an AC50 of 0.007 µM. With `Cc1cccc(OCc2ccc(C(=O)Nc3nc(C)cs3)o2)c1` the AC50 was 0.123 µM and 0.596 µM. Work on `Cc1csc(NC(=O)c2ccc(COc3cc(Cl)ccc3Cl)o2)n1` yielded an AC50 of 0.024 µM. Molecule `COc1ccc(Cl)c(OCc2ccc(C(=O)Nc3nc(C)cs3)o2)c1` has an AC50 of 0.08 µM. In the case of `N#Cc1ccc(/C=C/C(=O)NC2=NCCS2)cc1`, the AC50 is reported as 24.6 µM. For `O=C(COc1c(Cl)cc(Cl)cc1Cl)N/N=C/c1ccc[nH]1`, the AC50 was 1.51 µM. `Cc1csc(NC(=O)c2ccc(COCc3ccccc3)o2)n1` showed an AC50 of 4.92 µM. Work on `Cc1csc(NC(=O)c2ccc(COc3cccc(Oc4ccccc4)c3)o2)n1` yielded an AC50 of 0.388 µM. In the case of `Cc1csc(NC(=O)c2ccc(CNc3ccccn3)o2)n1`, the AC50 is reported as 7.55 µM. `O=C(COc1ccc(Cl)cc1Cl)N/N=C/c1ccc[nH]1` showed an AC50 of 3.8 µM. For `Cc1csc(NC(=O)c2ccc(COc3cccc(F)c3)o2)n1`, the AC50 was 3.25 µM. Molecule `Cc1csc(NC(=O)c2ccc(COc3ccccc3S(C)(=O)=O)o2)n1` has an AC50 of 20.9 µM. For `Cc1csc(NC(=O)c2ccoc2COc2ccccc2)n1`, the AC50 was 16.6 µM. `CC(C)c1ccc(/C=C/C(=O)N(C)C2=NCCS2)cc1` gave an AC50 of 20.9 µM. `COc1ccc(/C=C/C(=O)NC2=NCCS2)c(OC)c1` gave an AC50 of 10.4 µM. Molecule `Cc1csc(NC(=O)c2ccc(CNc3ccccc3)o2)n1` has an AC50 of 0.38 µM. `O=C(Nc1nc(C(F)(F)F)cs1)c1ccc(COc2ccccc2)o1` gave an AC50 of 13.8 µM. `Cc1ccc(OCc2ccc(C(=O)Nc3nc(C)cs3)o2)cc1` gave an AC50 of 2.04 µM. `Cc1cc(Br)ccc1OCC(=O)N/N=C/c1ccc[nH]1` gave an AC50 of 3.22 µM. Work on `CC(C)c1ccc(/C=C/C(=O)Nc2cncs2)cc1` yielded an AC50 of 6.44 µM. `Cc1csc(NC(=O)c2ccc(CCc3ccccc3)o2)n1` showed an AC50 of 0.794 µM. With `Cc1csc(NC(=O)c2ccc(COC3CCCC3)o2)n1` the AC50 was 28.3 µM. `Cc1csc(NCc2ccc(COc3ccccc3)o2)n1` showed an AC50 of 28.8 µM. With `Cc1csc(NC(=O)c2ccc(COc3ccccc3)o2)n1` the AC50 was 1.05 µM. With `CC(C)Cc1ccc(/C=C/C(=O)NC2=NCCS2)cc1` the AC50 was 0.386 µM. `Cc1csc(NC(=O)c2ccc(COc3ccccn3)o2)n1` showed an AC50 of 9.4 µM. In the case of `Cc1csc(NC(=O)c2ccc(COc3cccc(OC(F)(F)F)c3)o2)n1`, the AC50 is reported as 0.162 µM.
